Results reported in article PMC3058861 (Archives of biochemistry and biophysics, 2010).
In brackets after ≈: the same amount, converted by molar mass. Structures can show the parent of a compound that is named as a salt. Where two headings read alike, the source gives them in different places.

How the values were obtained:
[1] = biological target: T1, hSULT2A1 (Homo sapiens, UniProt Q06520); conditions: sulfation of pregnenolone; cited from earlier work
T1 sequence (Q06520 1-285): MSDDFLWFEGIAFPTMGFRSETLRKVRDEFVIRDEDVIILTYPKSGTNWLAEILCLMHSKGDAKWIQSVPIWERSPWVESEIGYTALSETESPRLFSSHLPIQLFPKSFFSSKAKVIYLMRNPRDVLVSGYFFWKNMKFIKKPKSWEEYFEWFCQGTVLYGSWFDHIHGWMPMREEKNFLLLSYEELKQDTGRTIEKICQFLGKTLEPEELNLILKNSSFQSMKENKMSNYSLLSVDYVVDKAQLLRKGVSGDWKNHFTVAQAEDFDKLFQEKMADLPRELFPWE

[2] = biological target: T1, hSULT2A1; experiment: Ligand binding to ligand-free hSULT2A1 by intrinsic tryptophan fluorescence; conditions: read-out: dissociation constant (hyperbolic single site); ligand-free enzyme, pH 7.0, 37 °C
[3] = biological target: T2, hSULT2A1-PAP complex (Homo sapiens, UniProt Q06520); experiment: Ligand binding to the hSULT2A1-PAP complex by intrinsic tryptophan fluorescence
T2 sequence (Q06520 1-285): T1 sequence (Q06520 1-285)

[4] = biological target: T3, hSULT2A1-DHEA complex (Homo sapiens, UniProt Q06520); experiment: Ligand binding to the hSULT2A1-DHEA complex by intrinsic tryptophan fluorescence; conditions: read-out: Kd2(app); enzyme pretreated with 80 μM (0.08 mM) DHEA
T3 sequence (Q06520 1-285): T1 sequence (Q06520 1-285)
Method in brief: (§1)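 Purified recombinant hSULT2A1 at 25 nM (dimer basis) was equilibrated 15 min, then pretreated with 80 μM DHEA or 80 μM DHEAS. Test ligand (1.0–300 μM) was added stepwise with stirring at 37 ± 2 °C, and intrinsic tryptophan fluorescence was read after each addition. Data were fitted to a two-site Adair model, with Kd taken as the reciprocal association constants. Triplicates, mean ± SD.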

[5] = biological target: T4, hSULT2A1-DHEAS complex (Homo sapiens, UniProt Q06520); format: binding; conditions: for Kd: enzyme pretreated with 80 μM (0.08 mM) DHEAS
T4 sequence (Q06520 1-285): T1 sequence (Q06520 1-285)
Method in brief: as §1

[6] = Determination of DHEA solubility by light scattering; format: physicochemical; conditions: potassium phosphate buffer, pH 7, aqueous buffer
[7] = biological target: T1, hSULT2A1; experiment: Kinetics of DHEA sulfation catalyzed by recombinant hSULT2A1; format: biochemical; conditions: for substrate inhibition by DHEA: 0.1-2.0 μM DHEA; for substrate inhibition by PAPS: 1.0-300 μM PAPS
[8] = read-out: Kd2(app), in the presence of 100 μM (0.1 mM) PAP
[9] = 0.25-20 μM DHEA, 200 μM PAPS, pH 7.0, 37 °C, substrate inhibition equation

CC(=O)[C@H]1CC[C@H]2[C@@H]3CC=C4C[C@@H](O)CC[C@]4(C)[C@H]3CC[C@]12C [pregnenolone]
catalytic efficiency (kcat/Km) with hSULT2A1 relative to hSULT2B1 and hSULT2B2 [1]: 3-8 fold

C[C@]12CC[C@H](OS(=O)(=O)O)CC1=CC[C@@H]1[C@@H]2CC[C@]2(C)C(=O)CC[C@@H]12 [DHEAS, dehydroepiandrosterone sulfate]
Kd [2]: 7.2 ± 0.3 µM | Kd ([3]; read-out: Kd1(app), in the presence of 100 μM (0.1 mM) PAP): 3.3 ± 0.2 µM | Kd [3, 8]: 3.3 ± 0.2 µM | Kd ([3]; read-out: Kd(app) (hyperbolic single site), in the presence of 100 μM PAP): 3.3 ± 0.2 µM

Nc1ncnc2c1ncn2[C@@H]1O[C@H](COP(=O)(O)O)[C@@H](OP(=O)(O)O)[C@H]1O [PAP, adenosine 3′,5′-diphosphate]
Kd [4]: 243 ± 27 µM | Kd ([5]; read-out: Kd2(app)): 415 ± 75 µM

C[C@]12CC[C@H](O)CC1=CC[C@@H]1[C@@H]2CC[C@]2(C)C(=O)CC[C@@H]12 [DHEA, dehydroepiandrosterone (5-androsten-3β-ol-17-one)]
solubility [6]: 80 µM (≈ 23.1 µg/mL) | substrate inhibition by DHEA ([7]; intermediate PAPS 5.0 – 60 μM): substrate inhibition was observed | substrate inhibition by DHEA ([7]; lowest (1.0 μM) and highest (100 and 300 μM) PAPS): substrate inhibition was not evident | Kis (substrate inhibition constant) [7, 9]: 8 ± 3 µM | Km [7, 9]: 0.8 ± 0.3 µM | Vmax [7, 9]: 245 ± 40 nmol/min/mg | Kd [3, 8]: 22 ± 3.2 µM

Nc1ncnc2c1ncn2[C@@H]1O[C@H](COP(=O)(O)OS(=O)(=O)O)[C@@H](OP(=O)(O)O)[C@H]1O [PAPS, 3′-phosphoadenosine 5′-phosphosulfate]
substrate inhibition by PAPS ([7]; 80 μM DHEA): significant substrate inhibition | substrate inhibition by PAPS ([7]; DHEA 0.1 μM - 2.0 μM): no indication that PAPS displayed substrate inhibition | substrate inhibition by PAPS ([7]; DHEA 5.0 μM or 20 μM): did not exhibit substrate inhibition | Kd2(app) relative to Kd1(app) ([5]; enzyme pretreated with 80 μM DHEAS): over 200 fold | Kd ([5]; read-out: Kd1(app)): 1.3 ± 0.4 µM | Kd ([5]; read-out: Kd2(app)): 315 ± 27 µM
